Source: ChEMBL document CHEMBL1156815, “Synthesis and opioid activity of enantiomeric N-substituted 2,3,4,4a,5,6,7,7a-octahydro-1H-benzofuro[3,2-e]isoquinolines” (J Med Chem, 2010)

Tests used:
[1] = species on record: Homo sapiens; test: Selectivity index, ratio of Ki for human kappa opioid receptor to human mu opioid receptor
[2] = species on record: Rattus norvegicus; test: Selectivity index, ratio of Ki for rat brain sigma2 receptor to Ki for rat brain sigma1 receptor
[3] = Displacement of [3H]di-O-tolyguanidine from sigma2 receptor in rat brain homogenate; format: tissue-based
[4] = species on record: Homo sapiens; test: Selectivity index, ratio of Ki for human delta opioid receptor to human mu opioid receptor
[5] = target: T1, Delta-type opioid receptor (Homo sapiens, UniProt P41143); test: Agonist activity at human delta opioid receptor expressed in CHO cells assessed as stimulation of [35S]GTPgammaS binding; format: functional, cell-based
Method in brief: (§1)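 [35S]GTPgammaS binding stimulation at the delta receptor, n = 3, reported with SD.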

[6] = target: T1, Delta-type opioid receptor; test: Agonist activity at human delta opioid receptor expressed in CHO cells assessed as stimulation of [35S]GTPgammaS binding relative to 500 nM SNC80; format: functional, cell-based; method in brief: as §1
[7] = target: T2, Kappa-type opioid receptor (Homo sapiens, UniProt P41145); details: CHO
[8] = target: T3, Mu-type opioid receptor (Homo sapiens, UniProt P35372); details: CHO
[9] = Binding affinity to sigma receptor
[10] = target: T2, Kappa-type opioid receptor; test: biochemical; format: cell-based, CHO
[11] = target: T1, Delta-type opioid receptor; test: Displacement of [125I]OXY from human delta opioid receptor expressed in CHO cells; format: cell-based
[12] = target: Sigma non-opioid intracellular receptor 1 (Rattus norvegicus, UniProt Q9R0C9); test: Displacement of [3H](+)-pentazocine from sigma1 receptor in rat brain homogenate; format: tissue-based
Method in brief: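 Rat brain homogenate binding. Nonspecific binding defined with haloperidol. Means ± SEM from replicate assays.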

[13] = target: T3, Mu-type opioid receptor; test: biochemical; format: cell-based, CHO
[14] = target: T3, Mu-type opioid receptor; test: Binding affinity to human mu opioid receptor expressed in CHO cells; format: cell-based
[15] = target: T1, Delta-type opioid receptor; test: Binding affinity to human delta opioid receptor expressed in CHO cells; format: cell-based
[16] = target: T3, Mu-type opioid receptor; details: CHO; remark: listed apart in the source
[17] = target: T2, Kappa-type opioid receptor; details: CHO; remark: listed apart in the source
[18] = target: T1, Delta-type opioid receptor; details: CHO

Sigma non-opioid intracellular receptor 1, sequence (Q9R0C9 whole entry): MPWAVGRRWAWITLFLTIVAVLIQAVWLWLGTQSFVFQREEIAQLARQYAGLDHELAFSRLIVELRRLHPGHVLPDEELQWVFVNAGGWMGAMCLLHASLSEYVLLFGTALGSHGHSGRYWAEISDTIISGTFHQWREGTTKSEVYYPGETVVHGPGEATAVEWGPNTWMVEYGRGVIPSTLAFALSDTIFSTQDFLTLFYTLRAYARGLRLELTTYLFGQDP
T2 sequence (P41145 whole entry): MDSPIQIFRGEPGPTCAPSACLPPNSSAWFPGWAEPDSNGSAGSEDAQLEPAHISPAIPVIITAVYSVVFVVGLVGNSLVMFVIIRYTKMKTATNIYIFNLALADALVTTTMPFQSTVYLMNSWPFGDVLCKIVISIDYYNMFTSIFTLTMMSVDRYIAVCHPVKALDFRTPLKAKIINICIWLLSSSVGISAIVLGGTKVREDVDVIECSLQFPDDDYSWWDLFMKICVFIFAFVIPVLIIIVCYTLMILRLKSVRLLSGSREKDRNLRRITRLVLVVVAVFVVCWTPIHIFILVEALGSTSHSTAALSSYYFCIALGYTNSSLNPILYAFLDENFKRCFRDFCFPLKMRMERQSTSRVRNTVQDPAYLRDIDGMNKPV
T1 sequence (P41143 whole entry): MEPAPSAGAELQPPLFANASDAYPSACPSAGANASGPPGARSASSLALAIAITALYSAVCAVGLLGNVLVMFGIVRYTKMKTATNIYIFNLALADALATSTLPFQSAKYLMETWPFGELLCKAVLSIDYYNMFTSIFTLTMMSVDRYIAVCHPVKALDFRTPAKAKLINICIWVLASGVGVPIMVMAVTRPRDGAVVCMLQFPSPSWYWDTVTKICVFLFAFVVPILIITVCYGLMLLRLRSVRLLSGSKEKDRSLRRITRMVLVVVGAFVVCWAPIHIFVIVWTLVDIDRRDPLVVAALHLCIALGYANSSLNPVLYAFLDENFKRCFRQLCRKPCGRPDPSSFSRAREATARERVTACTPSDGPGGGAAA
T3 sequence (P35372 whole entry): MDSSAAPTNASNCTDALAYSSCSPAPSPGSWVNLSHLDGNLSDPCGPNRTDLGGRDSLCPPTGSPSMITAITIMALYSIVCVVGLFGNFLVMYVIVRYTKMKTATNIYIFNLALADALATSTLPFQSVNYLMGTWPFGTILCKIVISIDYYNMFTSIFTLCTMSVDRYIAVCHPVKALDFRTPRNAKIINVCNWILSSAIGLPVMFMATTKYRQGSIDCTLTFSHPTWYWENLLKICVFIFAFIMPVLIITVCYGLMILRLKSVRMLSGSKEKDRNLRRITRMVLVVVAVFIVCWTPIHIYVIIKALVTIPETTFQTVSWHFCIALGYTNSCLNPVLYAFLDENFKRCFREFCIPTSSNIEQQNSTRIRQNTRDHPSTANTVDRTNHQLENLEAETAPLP

Structure (SMILES) | Ratio Ki [1] | Ki [3] [nM] | Ki [10] [nM] | Ki [11] [nM] | Ki [12] [nM] | Ki [13] [nM] | also measured
Oc1cccc2c1O[C@H]1CCC[C@H]3CN(CC4CC4)CC[C@@]231 (stereo in doubt; (+)-1b) [listing 1 of 2 here] | 0.53 | – | – | – | – | – | Ratio Ki [2]: 5.1
CC(C)=CCN1CC[C@]2(C)c3cc(O)ccc3C[C@H]1[C@H]2C [(+)-PENTAZOCINE] | – | 1360 | – | – | – | – | –
COc1cccc2c1O[C@H]1CCC[C@H]3CN(CCc4ccccc4)CC[C@@]231 (stereo in doubt; (+)-3c) [listing 1 of 2 here] | 7.9 | – | – | – | – | – | Ratio Ki [4]: 58; Ratio Ki [2]: 9.2
Oc1cccc2c1O[C@H]1CCC[C@H]3CN(CCc4ccccc4)CC[C@@]231 (stereo in doubt; (-)-1c) [listing 1 of 2 here] | 50 | – | – | – | – | – | ED50 [5]: 148 nM; Emax [6]: 64%; Ke [7]: 130 nM; Ratio Ki [4]: 20; ED50 [8]: 10 nM; Ratio Ki [2]: 23
Oc1cccc2c1O[C@H]1CCC[C@H]3CN(CC4CC4)CC[C@@]231 (racemic) | – | – | – | – | – | – | Ki [9]: 21 nM
COc1cccc2c1O[C@H]1CCC[C@H]3CN(CCc4ccccc4)CC[C@@]231 (stereo in doubt; (+)-3c) [listing 2 of 2 here] | – | 2550 | 1140 | 8390 | 278 | 145 | –
COc1cccc2c1O[C@H]1CCC[C@H]3CN(CC4CC4)CC[C@@]231 (stereo in doubt; (-)-3b) [listing 1 of 2 here] | 1.4 | – | – | – | – | – | Ratio Ki [4]: 18; Ratio Ki [2]: 11
COc1cccc2c1O[C@H]1CCC[C@@H]3CN(C)CC[C@@]231 (stereo in doubt; (+)-4) [listing 1 of 2 here] | – | – | 1850 | > 10000 | – | > 10000 | –
COc1cccc2c1O[C@H]1CCC[C@@H]3CN(C)CC[C@@]231 (stereo in doubt; (-)-4) [listing 1 of 2 here] | 21 | – | – | – | – | – | Ratio Ki [4]: 39
Oc1cccc2c1O[C@H]1CCC[C@H]3CN(CC4CC4)CC[C@@]231 (stereo in doubt; (-)-1b) [listing 1 of 2 here] | – | > 10000 | 0.1 | 2 | 399 | 0.08 | Kd [14]: 0.22 nM; Kd [15]: 20 nM
COc1cccc2c1O[C@H]1CCC[C@H]3CN(CCc4ccccc4)CC[C@@]231 (stereo in doubt; (-)-3c) [listing 1 of 2 here] | 77 | – | – | – | – | – | Ratio Ki [4]: 20; Ratio Ki [2]: 5.8
Oc1cccc2c1O[C@H]1CCC[C@H]3CN(CC4CC4)CC[C@@]231 (stereo in doubt; (+)-1b) [listing 2 of 2 here] | – | 1030 | 699 | > 10000 | 201 | 1330 | –
Oc1cccc2c1O[C@H]1CCC[C@H]3CN(CCc4ccccc4)CC[C@@]231 (stereo in doubt; (+)-1c) [listing 1 of 2 here] | – | 263 | 1240 | 5000 | 131 | 275 | –
COc1cccc2c1O[C@H]1CCC[C@H]3CN(C)CC[C@@]231 (stereo in doubt; (+)-3a) [listing 1 of 2 here] | 0.95 | – | – | – | – | – | Ratio Ki [2]: > 15
C=CCN1CC[C@]23c4c5ccc(O)c4O[C@H]2C(=O)CC[C@@]3(O)[C@H]1C5 [NALOXONE] | – | > 10000 | – | – | – | – | –
Oc1cccc2c1O[C@H]1CCC[C@H]3CN(CC4CC4)CC[C@@]231 (stereo in doubt; (-)-1b) [listing 2 of 2 here] | 1.3 | – | – | – | – | – | Ratio Ki [4]: 25; Ke [16]: 0.22 nM; ED50 [17]: 2.3 nM; Ke [18]: 20 nM; Ratio Ki [2]: > 25
C[C@@H](NC(=O)[C@@H](N)Cc1ccc(O)cc1)C(=O)NCC(=O)N(C)[C@@H](Cc1ccccc1)C(=O)NCCO | – | – | – | – | – | – | ED50 [17]: 8940 nM

Structure (SMILES) | Ratio Ki [1] | Ki [3] [nM] | Ki [10] [nM] | Ki [11] [nM] | Ki [12] [nM] | Ki [13] [nM] | also measured
CN1CC[C@]23c4cccc(O)c4O[C@H]2CCC[C@@H]3C1 (stereo in doubt; (+)-5) | – | – | – | – | – | – | Ki ([10]; cho): > 10000 nM; Ki ([11]; cho): > 10000 nM
CN1CC[C@]23c4cccc(O)c4O[C@H]2CCC[C@H]3C1 (stereo in doubt; (-)-1a) [listing 1 of 2 here] | – | > 10000 | 14 | 44 | > 10000 | – | –
Oc1cccc2c1O[C@H]1CCC[C@H]3CN(CCc4ccccc4)CC[C@@]231 (stereo in doubt; (-)-1c) [listing 2 of 2 here] | – | 5380 | 15 | 6 | 239 | 0.3 | –
COc1cccc2c1O[C@H]1CCC[C@H]3CN(CC4CC4)CC[C@@]231 (stereo in doubt; (+)-3b) [listing 1 of 2 here] | – | – | – | – | – | – | Ratio Ki [2]: 71
COc1cccc2c1O[C@H]1CCC[C@H]3CN(C)CC[C@@]231 (stereo in doubt; (-)-3a) [listing 1 of 2 here] | 15 | – | – | – | – | – | Ratio Ki [4]: 41; Ratio Ki [2]: < 0.7
Oc1cccc2c1O[C@H]1CCC[C@H]3CN(CCc4ccccc4)CC[C@@]231 (stereo in doubt; (+)-1c) [listing 2 of 2 here] | 4.5 | – | – | – | – | – | Ratio Ki [4]: 18; Ratio Ki [2]: 2
CN1CC[C@]23c4cccc(O)c4O[C@H]2CCC[C@H]3C1 (stereo in doubt; (+)-1a) | – | – | 6900 | > 10000 | 2010 | – | –
COc1cccc2c1O[C@H]1CCC[C@H]3CN(CC4CC4)CC[C@@]231 (stereo in doubt; (-)-3b) [listing 2 of 2 here] | – | 3270 | 41 | 544 | 285 | 30 | –
CN1CC[C@]23c4cccc(O)c4O[C@H]2CCC[C@@H]3C1 (stereo in doubt; (-)-5) | – | – | > 10000 | > 10000 | – | – | –
COc1cccc2c1O[C@H]1CCC[C@@H]3CN(C)CC[C@@]231 (stereo in doubt; (-)-4) [listing 2 of 2 here] | – | – | 565 | 1050 | – | 27 | –
CN1CC[C@]23c4cccc(O)c4O[C@H]2CCC[C@H]3C1 (stereo in doubt; (-)-1a) [listing 2 of 2 here] | – | – | – | – | – | – | Ke [7]: 80 nM; ED50 [8]: 19 nM
CC(C)=CCN1CC[C@@]2(C)c3cc(O)ccc3C[C@@H]1[C@@H]2C | – | 56 | – | – | – | – | –
COc1cccc2c1O[C@H]1CCC[C@H]3CN(CCc4ccccc4)CC[C@@]231 (stereo in doubt; (-)-3c) [listing 2 of 2 here] | – | 3270 | 1850 | 490 | 560 | 24 | –
COc1cccc2c1O[C@H]1CCC[C@H]3CN(C)CC[C@@]231 (stereo in doubt; (-)-3a) [listing 2 of 2 here] | – | 7480 | 3470 | 9750 | > 10000 | 236 | –
COc1cccc2c1O[C@H]1CCC[C@H]3CN(C)CC[C@@]231 (stereo in doubt; (+)-3a) [listing 2 of 2 here] | – | > 10000 | 7230 | > 10000 | 658 | 7610 | –
COc1cccc2c1O[C@H]1CCC[C@@H]3CN(C)CC[C@@]231 (stereo in doubt; (+)-4) [listing 2 of 2 here] | < 0.19 | – | – | – | – | – | –
COc1cccc2c1O[C@H]1CCC[C@H]3CN(CC4CC4)CC[C@@]231 (stereo in doubt; (+)-3b) [listing 2 of 2 here] | – | 4370 | > 10000 | > 10000 | 62 | > 10000 | –
